# The source made the active and inactive calls. No cut-off for these calls is given here.
# Tests used:
# Rattus norvegicus [1] = test: […] activity in fructose-challenged Sprague-Dawley rat assessed as increase in liver ACOX1 mRNA expression at 30 mg/kg, po administered once daily via gavage for 2 weeks measured after 5 hrs fasting by SYBR green dye-based RT-PCR analysis; type: functional, organism-based
# Outline: (§1)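 Male rats were given 25% fructose in drinking water for 3 weeks. They then received 30 mg/kg/day orally in 0.5% methylcellulose (vehicle control) for 2 more weeks while fructose continued. Liver mRNA was measured by real-time RT-PCR, normalized to β2-microglobulin and set as 1 in the vehicle group. Values are means ± S.D.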
# Rattus norvegicus [2] = test: […] activity in fructose-challenged Sprague-Dawley rat assessed as increase in liver ACADM mRNA expression at 30 mg/kg, po administered once daily via gavage for 2 weeks measured after 5 hrs fasting by SYBR green dye-based RT-PCR analysis; type: functional, organism-based; outline: as §1
# Rattus norvegicus [3] = test: […] activity in fructose-challenged Sprague-Dawley rat assessed as increase in liver SLC25A20 mRNA expression at 30 mg/kg, po administered once daily via gavage for 2 weeks measured after 5 hrs fasting by SYBR green dye-based RT-PCR analysis; type: functional, organism-based; outline: as §1
# Rattus norvegicus [4] = test: […] activity in fructose-challenged Sprague-Dawley rat assessed as reduction in serum triglyceride level at 30 mg/kg, po administered once daily via gavage for 2 weeks measured after 5 hrs fasting; type: functional, organism-based
# Outline: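 Male rats had 25% fructose in drinking water for 3 weeks, then oral dosing at 30 mg/kg/day for 2 weeks with fructose continued. The vehicle group got 0.5% methylcellulose. Serum triglyceride was measured after the 2-week treatment.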
# Rattus norvegicus [5] = test: […] activity in fructose-challenged Sprague-Dawley rat assessed as increase in liver CPT1A mRNA expression at 30 mg/kg, po administered once daily via gavage for 2 weeks measured after 5 hrs fasting by SYBR green dye-based RT-PCR analysis; type: functional, organism-based; outline: as §1
# Rattus norvegicus [6] = test: […] activity in fructose-challenged Sprague-Dawley rat assessed as increase in liver ACOX1 mRNA expression at 10 mg/kg, po administered once daily via gavage for 2 weeks measured after 5 hrs fasting by SYBR green dye-based RT-PCR analysis; type: functional, organism-based
# Outline: as §1, with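 “10” for “30”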
# [7] = biological target: T1, Peroxisome proliferator-activated receptor gamma (Homo sapiens) (UniProt P37231); test: Transactivation of human GAL4-fused PPARgamma expressed in human HepG2 cells at 30 uM after 24 hrs by renilla luciferase reporter gene assay; type: cell-based
# T1 sequence (whole entry): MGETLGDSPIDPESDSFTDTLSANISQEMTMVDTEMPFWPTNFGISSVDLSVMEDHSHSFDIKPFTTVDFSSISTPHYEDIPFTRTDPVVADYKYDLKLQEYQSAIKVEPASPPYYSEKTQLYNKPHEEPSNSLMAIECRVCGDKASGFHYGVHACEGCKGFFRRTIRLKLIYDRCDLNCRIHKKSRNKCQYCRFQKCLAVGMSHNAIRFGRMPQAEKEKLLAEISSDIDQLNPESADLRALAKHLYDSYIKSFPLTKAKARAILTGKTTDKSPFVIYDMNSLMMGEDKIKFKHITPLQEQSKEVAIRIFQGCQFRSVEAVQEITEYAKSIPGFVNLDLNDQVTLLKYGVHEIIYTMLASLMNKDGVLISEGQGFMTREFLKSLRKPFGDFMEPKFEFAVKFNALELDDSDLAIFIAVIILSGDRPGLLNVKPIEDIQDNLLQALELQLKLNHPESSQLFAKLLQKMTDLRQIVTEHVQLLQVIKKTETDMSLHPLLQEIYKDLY
# Outline: (§2)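 HepG2 cells carried GAL4-fused human PPARγ or PPARδ, or mouse or rat PPARα, plus the 4xUAS-tk-luc reporter. Cells treated across a concentration range for 24 h. Luciferase normalized to Renilla activity and expressed as fold induction over vehicle, set as 1.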
# Rattus norvegicus [8] = test: […] activity in fructose-challenged Sprague-Dawley rat assessed as increase in liver ACADM mRNA expression at 10 mg/kg, po administered once daily via gavage for 2 weeks measured after 5 hrs fasting by SYBR green dye-based RT-PCR analysis; type: functional, organism-based
# Outline: as §1, with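 “10” for “30”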
# [9] = biological target: T2, Peroxisome proliferator-activated receptor alpha (Homo sapiens) (UniProt Q07869); test: Transactivation of human PPARalpha in human FLC4 cells assessed as upregulation of PDK4 mRNA expression after 48 hrs by SYBR green dye-based RT-PCR analysis; type: cell-based
# T2 sequence (whole entry): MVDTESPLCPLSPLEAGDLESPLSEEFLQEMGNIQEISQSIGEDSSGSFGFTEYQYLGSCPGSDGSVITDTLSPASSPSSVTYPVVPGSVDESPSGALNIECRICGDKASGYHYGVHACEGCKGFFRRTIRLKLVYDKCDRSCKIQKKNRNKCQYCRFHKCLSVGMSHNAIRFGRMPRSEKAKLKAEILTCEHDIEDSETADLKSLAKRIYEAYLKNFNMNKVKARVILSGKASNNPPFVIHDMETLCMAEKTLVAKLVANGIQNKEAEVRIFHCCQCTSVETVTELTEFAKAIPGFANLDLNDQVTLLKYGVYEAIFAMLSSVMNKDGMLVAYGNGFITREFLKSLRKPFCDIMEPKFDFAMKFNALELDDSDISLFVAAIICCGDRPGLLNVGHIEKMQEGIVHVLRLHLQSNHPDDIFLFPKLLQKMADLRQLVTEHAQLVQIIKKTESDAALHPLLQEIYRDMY
# Outline: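 FLC4 cells treated for 48 h with various concentrations. PDK4 mRNA measured by real-time RT-PCR, normalized to β2-microglobulin and set as 1 in vehicle. Values are means ± S.D.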
# Rattus norvegicus [10] = test: […] activity in fructose-challenged Sprague-Dawley rat assessed as increase in liver CPT1A mRNA expression at 10 mg/kg, po administered once daily via gavage for 2 weeks measured after 5 hrs fasting by SYBR green dye-based RT-PCR analysis; type: functional, organism-based
# Outline: as §1, with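 “10” for “30”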
# [11] = biological target: Peroxisome proliferator-activated receptor alpha (Homo sapiens) (UniProt Q07869); test: Displacement of fluormone pan-PPAR green from GST-tagged human PPARalpha ligand binding domain after 3 hrs by TR-FRET assay
# [12] = biological target: T2, Peroxisome proliferator-activated receptor alpha (Homo sapiens); test: Transactivation of human GAL4-fused PPARalpha LBD expressed in human HepG2 cells at 1 uM after 24 hrs by dual renilla-luciferase reporter gene assay relative to fenofibrate; type: cell-based
# Outline: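 HepG2 cells cotransfected with 4xUAS-tk-luc and pBIND-hPPARα. Cells treated 24 h with compound at 1 μM final; fenofibrate 10 μM served as reference and 0.1% DMSO as vehicle. Read-out by reporter gene luciferase assay.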
# [13] = biological target: T2, Peroxisome proliferator-activated receptor alpha (Homo sapiens); test: Transactivation of human PPARalpha LBD expressed in human HepG2 cells at 10 uM after 24 hrs in presence of PPARalpha antagonist by dual renilla-luciferase reporter gene assay; type: cell-based
# Outline: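 Transfected HepG2 cells (4xUAS-tk-luc plus pBIND-hPPARα) were pretreated 1 h with graded GW6471 before agonist was added at 10 μM final. Reporter luciferase was read after treatment. Percent inhibition was calculated relative to activity without GW6471, taken as 100%.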
# [14] = Selectivity ratio of EC50 for rat GAL4-fused PPARalpha expressed in human HepG2 cells to EC50 for human GAL4-fused PPARalpha LBD expressed in human HepG2 cells; type: cell-based
# [15] = biological target: T3, Peroxisome proliferator-activated receptor delta (Homo sapiens) (UniProt Q03181); test: Transactivation of human GAL4-fused PPARdelta expressed in human HepG2 cells after 24 hrs by dual renilla-luciferase reporter gene assay; type: cell-based; outline: as §2
# T3 sequence (whole entry): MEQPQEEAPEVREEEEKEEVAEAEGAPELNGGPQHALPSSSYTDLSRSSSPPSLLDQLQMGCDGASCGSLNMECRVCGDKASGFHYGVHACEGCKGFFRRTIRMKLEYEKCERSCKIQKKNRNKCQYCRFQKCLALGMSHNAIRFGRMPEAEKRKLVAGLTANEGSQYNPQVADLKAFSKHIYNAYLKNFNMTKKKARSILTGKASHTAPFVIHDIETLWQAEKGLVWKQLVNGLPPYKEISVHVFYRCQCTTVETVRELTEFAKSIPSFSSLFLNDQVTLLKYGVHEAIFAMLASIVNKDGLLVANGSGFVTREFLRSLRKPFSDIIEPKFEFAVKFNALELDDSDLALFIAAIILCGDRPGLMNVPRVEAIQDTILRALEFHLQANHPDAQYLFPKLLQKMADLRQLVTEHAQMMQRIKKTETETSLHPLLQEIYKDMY
# [16] = Selectivity ratio of EC50 for mouse GAL4-fused PPARalpha expressed in human HepG2 cells to EC50 for human GAL4-fused PPARalpha LBD expressed in human HepG2 cells; type: cell-based
# Rattus norvegicus [17] = test: […] activity in fructose-challenged Sprague-Dawley rat assessed as reduction in serum triglyceride level at 10 mg/kg, po administered once daily via gavage for 2 weeks measured after 5 hrs fasting; type: functional, organism-based
# Outline: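 Male rats had 25% fructose in drinking water for 3 weeks, then oral dosing at 10 mg/kg/day for 2 weeks with fructose continued. The vehicle group got 0.5% methylcellulose. Serum triglyceride was measured after the 2-week treatment.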
# Rattus norvegicus [18] = test: […] activity in fructose-challenged Sprague-Dawley rat assessed as increase in liver SLC25A20 mRNA expression at 10 mg/kg, po administered once daily via gavage for 2 weeks measured after 5 hrs fasting by SYBR green dye-based RT-PCR analysis; type: functional, organism-based
# Outline: as §1, with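 “10” for “30”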
Activity [7],Activity [9],inhibition [11],activation relative to fenofibrate [12],Activity [13],Activity [15],SMILES,Activity (Rattus norvegicus [1]),Activity (Rattus norvegicus [2]),Activity (Rattus norvegicus [3]),Activity (Rattus norvegicus [4]),Activity (Rattus norvegicus [5]),Activity (Rattus norvegicus [6]),Activity (Rattus norvegicus [8]),Activity (Rattus norvegicus [10]),Ratio EC50 [14],Ratio EC50 [16],Activity (Rattus norvegicus [17]),Activity (Rattus norvegicus [18])
–,–,–,–,–,–,CC(C)OC(=O)C(C)(C)Oc1ccc(C(=O)c2ccc(Cl)cc2)cc1,Active,Active,Active,Active,Active,–,–,–,–,–,–,–
Active,Dose-dependent effect,Dose-dependent effect,187,inactive,inactive,Cc1cc(C(=O)O)c2c(C(C)C)nn(-c3ccc(Cl)cc3)c2n1,–,–,–,–,–,Active,Active,Active,20,20,Active,Active
